# Assay results reported in ChEMBL document CHEMBL4613300, “Pharmacophore-Based Virtual Screening for Identification of Negative Modulators of GLI1 as Potential Anticancer Agents” (ACS Med Chem Lett, 2020).
# Active and inactive are the calls of the source. The calls are words filed in the database; no cut-off is given here.
# Experiments:
# A-375 [1] = experiment: Antiproliferative activity against human A375 cells assessed as reduction in cell viability incubated for 72 hrs by trypan blue or crystal violet staining based assay; format: functional
# [2] = target: T1, Zinc finger protein GLI1 (Mus musculus) (UniProt P47806); experiment: Inhibition of GLI1 transcriptional activity in HH-responsive mouse NIH3T3 cells assessed as reduction in GLI1 protein expression at 5 uM incubated for 48 hrs in presence of SAG by Western blot analysis; format: cell-based
# T1 sequence (whole entry): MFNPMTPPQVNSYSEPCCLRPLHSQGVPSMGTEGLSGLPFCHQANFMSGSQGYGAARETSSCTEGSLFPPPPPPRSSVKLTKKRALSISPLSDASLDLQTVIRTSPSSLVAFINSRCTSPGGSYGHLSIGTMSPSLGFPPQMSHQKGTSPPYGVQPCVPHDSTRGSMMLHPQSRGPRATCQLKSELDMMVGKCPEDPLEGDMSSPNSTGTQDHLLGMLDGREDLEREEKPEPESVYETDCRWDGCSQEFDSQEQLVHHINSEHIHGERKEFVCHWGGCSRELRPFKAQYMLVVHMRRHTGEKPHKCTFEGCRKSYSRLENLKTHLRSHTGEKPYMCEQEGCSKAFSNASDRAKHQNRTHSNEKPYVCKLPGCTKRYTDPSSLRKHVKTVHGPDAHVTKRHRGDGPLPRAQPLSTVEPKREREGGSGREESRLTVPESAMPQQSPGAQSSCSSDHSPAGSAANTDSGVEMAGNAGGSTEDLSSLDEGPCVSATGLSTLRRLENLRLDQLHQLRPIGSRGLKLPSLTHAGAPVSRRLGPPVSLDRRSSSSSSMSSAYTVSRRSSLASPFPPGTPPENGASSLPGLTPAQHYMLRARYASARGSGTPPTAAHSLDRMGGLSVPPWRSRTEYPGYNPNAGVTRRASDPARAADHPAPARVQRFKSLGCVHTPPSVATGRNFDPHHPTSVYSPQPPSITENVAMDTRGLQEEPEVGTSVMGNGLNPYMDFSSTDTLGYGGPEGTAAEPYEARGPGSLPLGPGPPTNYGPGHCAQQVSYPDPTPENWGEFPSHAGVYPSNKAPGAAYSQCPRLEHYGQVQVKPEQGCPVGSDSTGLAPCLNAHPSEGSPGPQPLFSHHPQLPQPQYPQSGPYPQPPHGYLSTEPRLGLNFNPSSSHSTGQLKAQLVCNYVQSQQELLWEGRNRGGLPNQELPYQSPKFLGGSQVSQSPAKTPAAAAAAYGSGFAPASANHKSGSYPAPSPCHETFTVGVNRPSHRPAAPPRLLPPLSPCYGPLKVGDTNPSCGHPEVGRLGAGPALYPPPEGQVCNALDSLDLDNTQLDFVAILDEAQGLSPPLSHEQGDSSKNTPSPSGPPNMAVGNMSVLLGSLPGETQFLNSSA
# Method in brief: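 Murine NIH3T3 cells given 100 nM SAG plus compound (5 μM) or DMSO for 48 h. Endogenous GLI1 protein measured by Western blot with HSP90 as loading control, band quantified against SAG-treated cells.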
# [3] = target: T1, Zinc finger protein GLI1 (Mus musculus); experiment: Inhibition of GLI1 transcriptional activity in HH-responsive mouse NIH3T3 cells assessed as reduction in SAG-induced luciferase activity at 5 uM incubated for 48 hrs by luciferase reporter gene assay relative to control; format: cell-based
# Method in brief: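 HH-responsive NIH3T3 cells carrying a GLI-dependent firefly luciferase reporter with renilla control, treated 48 h with 100 nM SAG plus compound (5 μM). Firefly/renilla ratio normalised to SAG-only cells set at 100%, reported as percent inhibition.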
# Daoy = experiment: Antiproliferative activity against human DaOY cells assessed as reduction in cell viability incubated for 72 hrs by trypan blue or crystal violet staining based assay; format: functional
# MCF-10A = experiment: Cytotoxicity against human MCF10A cells assessed as reduction in cell viability incubated for 72 hrs by trypan blue or crystal violet staining based assay
# [4] = target: T2, Zinc finger protein GLI1 (Homo sapiens) (UniProt P08151); experiment: Inhibition of GLI1 transcriptional activity in human A375 cells assessed as downregulation of GLI2 mRNA expression at 5 uM incubated for 48 hrs by qPCR analysis; format: cell-based; conditions: A-375
# T2 sequence (whole entry): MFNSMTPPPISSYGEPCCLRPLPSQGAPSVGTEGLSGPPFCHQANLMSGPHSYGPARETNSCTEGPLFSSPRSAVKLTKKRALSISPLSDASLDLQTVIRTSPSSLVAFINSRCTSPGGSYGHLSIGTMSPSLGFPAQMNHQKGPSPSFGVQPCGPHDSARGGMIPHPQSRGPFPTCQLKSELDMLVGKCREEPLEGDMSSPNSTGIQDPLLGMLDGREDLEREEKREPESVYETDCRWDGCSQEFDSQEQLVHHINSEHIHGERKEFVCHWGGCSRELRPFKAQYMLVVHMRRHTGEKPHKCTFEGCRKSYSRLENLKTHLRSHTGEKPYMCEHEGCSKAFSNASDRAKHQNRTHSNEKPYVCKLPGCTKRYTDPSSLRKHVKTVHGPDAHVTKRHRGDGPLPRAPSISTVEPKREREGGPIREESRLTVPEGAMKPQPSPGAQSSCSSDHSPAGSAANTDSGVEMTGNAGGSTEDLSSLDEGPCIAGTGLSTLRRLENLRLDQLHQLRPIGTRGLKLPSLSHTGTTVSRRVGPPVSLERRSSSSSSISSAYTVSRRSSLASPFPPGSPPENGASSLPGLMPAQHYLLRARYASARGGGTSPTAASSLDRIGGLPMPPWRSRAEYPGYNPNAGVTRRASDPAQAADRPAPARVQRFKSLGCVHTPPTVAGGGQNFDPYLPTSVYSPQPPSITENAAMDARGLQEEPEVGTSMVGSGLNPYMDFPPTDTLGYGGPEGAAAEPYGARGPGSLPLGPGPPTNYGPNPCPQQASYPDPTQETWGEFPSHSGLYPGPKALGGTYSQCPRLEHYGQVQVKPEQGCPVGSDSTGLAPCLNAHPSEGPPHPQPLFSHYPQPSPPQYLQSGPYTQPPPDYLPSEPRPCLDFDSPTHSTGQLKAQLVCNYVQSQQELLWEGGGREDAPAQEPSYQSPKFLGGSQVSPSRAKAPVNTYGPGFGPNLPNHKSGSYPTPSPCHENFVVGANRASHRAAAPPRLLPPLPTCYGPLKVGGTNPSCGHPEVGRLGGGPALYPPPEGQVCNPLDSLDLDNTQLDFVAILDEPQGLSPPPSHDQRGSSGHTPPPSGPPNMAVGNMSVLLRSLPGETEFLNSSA
# Method in brief: (§1)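 A375 cells treated with compound (5 μM) or DMSO for 48 h. mRNA measured by qPCR as gene/(mean of HPRT and EIF2α) ratio, DMSO control set to 1. Mean ± SD.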
# [5] = target: T2, Zinc finger protein GLI1 (Homo sapiens); experiment: Inhibition of GLI1 transcriptional activity in human A375 cells assessed as downregulation of Cyclin D1 mRNA expression at 5 uM incubated for 48 hrs by qPCR analysis; format: cell-based; conditions: A-375; method in brief: as §1
# [6] = target: T2, Zinc finger protein GLI1 (Homo sapiens); experiment: Inhibition of GLI1 transcriptional activity in human A375 cells assessed as downregulation of PTCH1 mRNA expression at 5 uM incubated for 48 hrs by qPCR analysis; format: cell-based; conditions: A-375; method in brief: as §1
# [7] = target: T2, Zinc finger protein GLI1 (Homo sapiens); experiment: Inhibition of GLI1 transcriptional activity in human A375 cells assessed as downregulation of GLI1 mRNA expression at 5 uM incubated for 48 hrs by qPCR analysis; format: cell-based; conditions: A-375; method in brief: as §1
# [8] = target: T2, Zinc finger protein GLI1 (Homo sapiens); experiment: Inhibition of GLI1 transcriptional activity in human A375 cells assessed as downregulation of HIP1 mRNA expression at 5 uM incubated for 48 hrs by qPCR analysis; format: cell-based; conditions: A-375; method in brief: as §1
# A-375 [9] = experiment: Antiproliferative activity against human A375 cells transfected with lentivrus-encoding shRNA against GLI1 assessed as reduction in cell viability incubated for 72 hrs by trypan blue or crystal violet staining based assay; format: functional
# Method in brief: (§2)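 A375 melanoma cells transduced with control lentivirus (LV-c), LV-shGLI1 or LV-shGLI2, with knockdown checked by Western blot (HSP90 loading control). Cells treated with DMSO or compound at the indicated doses for 72 h, then viability read. Values are mean ± SD of at least three independent experiments.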
# A-375 [10] = experiment: Antiproliferative activity against human A375 cells transfected with lentivrus-encoding shRNA against GLI2 assessed as reduction in cell viability incubated for 72 hrs by trypan blue or crystal violet staining based assay; format: functional; method in brief: as §2
# [11] = Homo sapiens, A-375, 72 h, read-out: IC50
# [12] = Homo sapiens, Daoy, 72 h, read-out: IC50
SMILES,inhibition [2],inhibition [3] [%],IC50 (A-375 [1]; [11]) [nM],IC50 (Daoy; [12]) [nM],further results
CCOC(=O)c1c(-c2ccccc2)csc1NC(NC(=O)c1cccc2ccccc12)C(Cl)(Cl)Cl (centres undefined),inactive,7,–,–,IC50 (A-375 [1]; a-375): Not Active; IC50 (Daoy; daoy): Not Active
O=C(NCCc1ccccc1)c1cnn2c(C(F)F)cc(C3CC3)nc12,inactive,–,–,–,–
CCOC(=O)c1c(-c2ccccc2)csc1NC(NC(=O)c1cccc(C)c1)C(Cl)(Cl)Cl (centres undefined),inactive,–,–,–,IC50 (A-375 [1]; a-375): Not Active; IC50 (Daoy; daoy): Not Active
CCOC(=O)c1c(-c2ccccc2)csc1NC(NC(=O)c1ccccc1C)C(Cl)(Cl)Cl (centres undefined),inactive,–,–,–,IC50 (A-375 [1]; a-375): Not Active; IC50 (Daoy; daoy): Not Active
CCOC(=O)c1c(-c2ccccc2)csc1NC(NC(=O)c1ccccc1)C(Cl)(Cl)Cl (centres undefined),Active,40,12000,900,Activity (MCF-10A): Non-Toxic; inhibition [4]: Active; inhibition [5]: Active; inhibition [6]: Active; inhibition [7]: Active; inhibition [8]: Active
CCOC(=O)c1c(-c2ccccc2)csc1NC(NC(=O)c1ccc([N+](=O)[O-])cc1)C(Cl)(Cl)Cl (centres undefined),Active,74,5200,3100,–
O=C(c1cnn2c(C(F)F)cc(C3CC3)nc12)N(Cc1ccccc1)Cc1ccccc1,inactive,–,–,–,–
COc1cc(OC)c2c(=O)c(-c3ccc(OCC=C(C)C)c(OCC=C(C)C)c3)coc2c1,Active,46,400,130,inhibition [4]: Active; inhibition [5]: Active; Activity (A-375 [9]): inactive; Activity (A-375 [10]): inactive; inhibition [6]: Active; inhibition [7]: Active; inhibition [8]: Active
COc1c(O)cc2oc3cc(O)c(CC=C(C)C)c(O)c3c(=O)c2c1CC=C(C)C [MANGOSTIN],Active,43,2700,1900,–
O=C(NC1CCCc2ccccc21)c1cnn2c(C(F)F)cc(C3CC3)nc12 (centres undefined),Active,54,5000,7500,–
CCOC(=O)c1c(-c2ccccc2)csc1NC(NC(=O)c1ccc(Br)cc1)C(Cl)(Cl)Cl (centres undefined),Active,78,2000,3400,–
O=C(NC1CCCc2ccccc21)c1cnn2c(C(F)(F)F)cc(-c3cccs3)nc12 (centres undefined),Active,49,1200,4400,Activity (MCF-10A): Non-Toxic; inhibition [4]: Active; inhibition [5]: Active; Activity (A-375 [9]): inactive; Activity (A-375 [10]): inactive; inhibition [6]: Active; inhibition [7]: Active; inhibition [8]: Active
CCOC(=O)c1c(-c2ccccc2)csc1NC(NC(=O)c1cccc(Cl)c1)C(Cl)(Cl)Cl (centres undefined),Active,81,6100,5500,–
O=C(NCc1ccc2c(c1)OCO2)c1cnn2c(C(F)F)cc(C3CC3)nc12,inactive,–,–,–,–
O=C(NC1CCCCC1)c1cnn2c(C(F)F)cc(C3CC3)nc12,inactive,–,–,–,–
CCOC(=O)c1c(-c2ccccc2)csc1NC(NC(=O)c1ccc(C)cc1)C(Cl)(Cl)Cl (centres undefined),inactive,–,–,–,IC50 (A-375 [1]; a-375): Not Active; IC50 (Daoy; daoy): Not Active
O=C(NC1CCCc2ccccc21)c1cnn2c(C(F)(F)F)cc(-c3ccco3)nc12 (centres undefined),Active,66,600,5700,–
CCOC(=O)c1c(-c2ccccc2)csc1NC(NC(C)=O)C(Cl)(Cl)Cl (centres undefined),inactive,38,5100,2800,–
Cc1cc(C(F)F)n2ncc(C(=O)NC3CC(C)(C)Oc4ccccc43)c2n1 (centres undefined),inactive,0,–,–,IC50 (A-375 [1]; a-375): Not Active; IC50 (Daoy; daoy): Not Active
CC1(C)CC(NC(=O)c2cnn3c(C(F)F)cc(C4CC4)nc23)c2ccccc2O1 (centres undefined),Active,40,2200,2300,Activity (MCF-10A): Non-Toxic; inhibition [4]: Active; inhibition [5]: Active; inhibition [6]: Active; inhibition [7]: Active; inhibition [8]: Active
CCOC(=O)c1c(-c2ccccc2)csc1NC(NC(=O)c1ccco1)C(Cl)(Cl)Cl (centres undefined),Active,51,2700,4300,–
O=C(NC1CCOc2ccccc21)c1cnn2c(C(F)F)cc(C3CC3)nc12 (centres undefined),inactive,–,–,–,IC50 (A-375 [1]; a-375): Not Active; IC50 (Daoy; daoy): Not Active
